From ChEMBL document CHEMBL1833937, “Structure-based design of pseudopeptidic inhibitors for SIRT1 and SIRT2” (J Med Chem, 2011)
The source made the active and inactive calls. No cut-off for these calls is given here.

What follows are compounds tested against T1, NAD-dependent protein deacetylase sirtuin-1 (Homo sapiens, UniProt Q96EB6) (assay: Inhibition of recombinant GST-tagged SIRT1 after 1 hr by Fluor de Lys-based fluorescence assay).
T1 sequence (Q96EB6 whole entry): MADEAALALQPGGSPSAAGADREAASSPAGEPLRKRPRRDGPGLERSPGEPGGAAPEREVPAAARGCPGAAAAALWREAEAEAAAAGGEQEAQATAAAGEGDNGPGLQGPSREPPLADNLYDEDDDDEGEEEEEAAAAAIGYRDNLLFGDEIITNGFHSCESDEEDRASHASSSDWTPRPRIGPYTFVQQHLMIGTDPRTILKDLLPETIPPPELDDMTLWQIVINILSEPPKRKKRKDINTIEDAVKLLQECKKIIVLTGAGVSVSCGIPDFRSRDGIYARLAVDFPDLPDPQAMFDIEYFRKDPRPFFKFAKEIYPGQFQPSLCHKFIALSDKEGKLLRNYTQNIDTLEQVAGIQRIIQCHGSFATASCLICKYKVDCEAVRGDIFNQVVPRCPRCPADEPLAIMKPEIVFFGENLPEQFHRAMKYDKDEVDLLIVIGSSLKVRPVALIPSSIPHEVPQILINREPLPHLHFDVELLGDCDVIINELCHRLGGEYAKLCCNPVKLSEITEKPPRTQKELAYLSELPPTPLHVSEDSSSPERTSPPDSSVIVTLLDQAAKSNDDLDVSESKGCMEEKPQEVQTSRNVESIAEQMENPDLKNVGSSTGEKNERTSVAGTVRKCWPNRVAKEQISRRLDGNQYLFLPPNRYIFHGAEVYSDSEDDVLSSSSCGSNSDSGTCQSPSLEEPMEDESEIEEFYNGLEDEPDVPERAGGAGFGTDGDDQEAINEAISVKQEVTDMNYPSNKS
How it was run: (§1)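 Fluor de Lys deacetylation: GST-SIRT1 with KI177 substrate at 40 μM or GST-SIRT2 with KI179 substrate at 138 μM (70% of Km; Km 58 and 198 μM), 500 μM NAD+, assay buffer with 1 mg/mL BSA, DMSO 2.5 μL per 50 μL. Substrate, NAD+ and compound preincubated 5 min rt; enzyme starts reaction, 1 h 37 °C. Developer plus 2 mM nicotinamide, 45 min 37 °C; ex 355/em 460 nm. IC50 from 9-point dose-response (0.0001–2000 μM), at least three repeats.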

Row | Structure (SMILES) | IC50
1 | CC(=S)NCCCC[C@H](NC(=O)OCc1ccccc1)C(=O)Nc1ccccc1O | 5.1 µM
2 | COC(=O)[C@H](C)NC(=O)[C@H](CCCCNC(C)=S)NC(=O)[C@H](C)NC(C)=O | 1 µM
3 | CC(=S)NCCCC[C@H](NC(=O)OCc1ccccc1)C(=O)NC1CCCCC1 | 23 µM
4 | CC(=S)NCCCC[C@H](NC(=O)OCc1ccccc1)C(=O)Nc1ccccc1 | 9.9 µM
5 | CNC(=O)[C@H](C)NC(=O)[C@H](CCCCNC(C)=S)NC(=O)[C@H](C)NC(C)=O | 0.4 µM
6 | CC(=S)NCCCC[C@H](NC(=O)CCc1ccccc1F)C(=O)N[C@@H](C)C(=O)O | 1.3 µM
7 | CC(=S)NCCCC[C@H](NC(=O)[C@H](C)NC(=O)OC(C)(C)C)C(=O)N[C@@H](C)C(=O)O | 0.77 µM
8 | CC(=O)N1CCC[C@H]1C(=O)N[C@@H](CCCCNC(C)=S)C(=O)N[C@@H](C)C(=O)O | 0.37 µM
9 | CC(=S)NCCCC[C@H](NC(=O)[C@@H]1CCCN(C(=O)OC(C)(C)C)C1)C(=O)N[C@@H](C)C(=O)O | 0.97 µM

Each compound was assayed against T2, NAD-dependent protein deacetylase sirtuin-2 (Homo sapiens, UniProt Q8IXJ6) (assay: Inhibition of recombinant GST-tagged SIRT2 after 1 hr by Fluor de Lys-based fluorescence assay).
T2 sequence (Q8IXJ6 whole entry): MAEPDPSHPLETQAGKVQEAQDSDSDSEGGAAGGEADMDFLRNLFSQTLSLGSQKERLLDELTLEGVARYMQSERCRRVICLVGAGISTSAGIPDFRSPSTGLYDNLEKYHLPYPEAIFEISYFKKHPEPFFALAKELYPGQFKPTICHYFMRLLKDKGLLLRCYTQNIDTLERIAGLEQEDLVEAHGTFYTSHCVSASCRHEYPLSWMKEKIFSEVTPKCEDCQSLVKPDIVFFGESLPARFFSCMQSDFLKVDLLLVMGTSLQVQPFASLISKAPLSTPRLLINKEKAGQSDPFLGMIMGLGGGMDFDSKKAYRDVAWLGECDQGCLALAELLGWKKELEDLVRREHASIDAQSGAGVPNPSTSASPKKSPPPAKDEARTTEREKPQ
How it was run: as §1

Row | Structure (SMILES) | IC50
10 | CC(=S)NCCCC[C@H](NC(=O)OCc1ccccc1)C(=O)Nc1ccccc1O | 7.4 µM
11 | COC(=O)[C@H](C)NC(=O)[C@H](CCCCNC(C)=S)NC(=O)[C@H](C)NC(C)=O | 13 µM
12 | CC(=S)NCCCC[C@H](NC(=O)OCc1ccccc1)C(=O)Nc1ccccc1 | 15 µM
13 | CNC(=O)[C@H](C)NC(=O)[C@H](CCCCNC(C)=S)NC(=O)[C@H](C)NC(C)=O | 2.9 µM
14 | CC(=S)NCCCC[C@H](NC(=O)CCc1ccccc1F)C(=O)N[C@@H](C)C(=O)O | 27 µM
15 | CC(=S)NCCCC[C@H](NC(=O)[C@H](C)NC(=O)OC(C)(C)C)C(=O)N[C@@H](C)C(=O)O | 6.5 µM
16 | CC(=O)N1CCC[C@H]1C(=O)N[C@@H](CCCCNC(C)=S)C(=O)N[C@@H](C)C(=O)O | 31 µM
17 | CC(=S)NCCCC[C@H](NC(=O)[C@@H]1CCCN(C(=O)OC(C)(C)C)C1)C(=O)N[C@@H](C)C(=O)O | 13 µM

What follows are compounds tested against Histone deacetylase (Homo sapiens) (UniProt Q13547+O15379+Q9UBN7+Q92769+Q9UQL6+Q8WUI4+Q9BY41+Q96DB2+P56524+Q9UKV0+Q969S8) (assay: Inhibition of HDAC in human HeLa nuclear extract at 200 uM after 1 hr by Fluor de Lys-based fluorescence assay).
Type: protein assay
How it was run: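 HeLa nuclear extract as HDAC source, 50 μM acetylated Fluor de Lys HDAC substrate, compounds 200 μM in HDAC assay buffer; substrate addition starts reaction, 1 h at 37 °C. Developer plus […], 15 min at 25 °C; fluorescence ex 355/em 460 nm. Run twice; means and standard deviations.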

Row | Structure (SMILES) | inhibition
18 | CC(=S)NCCCC[C@H](NC(=O)OCc1ccccc1)C(=O)Nc1ccccc1O | 1.9%
19 | CC(=S)NCCCC[C@H](NC(=O)OCc1ccccc1)C(=O)NC1CCCCC1 | 75.4%
20 | CC(=S)NCCCC[C@H](NC(=O)OCc1ccccc1)C(=O)Nc1ccccc1 | 2.5%
21 | CC(=S)NCCCC[C@H](NC(=O)CCc1ccccc1F)C(=O)N[C@@H](C)C(=O)O | 16.3%
22 | CC(=S)NCCCC[C@H](NC(=O)[C@H](C)NC(=O)OC(C)(C)C)C(=O)N[C@@H](C)C(=O)O | 10.1%
23 | CC(=S)NCCCC[C@H](NC(=O)[C@@H]1CCCN(C(=O)OC(C)(C)C)C1)C(=O)N[C@@H](C)C(=O)O | 23.7%

These compounds were tested against T3, NAD-dependent protein deacetylase sirtuin-1 (Homo sapiens) (UniProt Q96EB6) (assay: Inhibition of human SIRT1 in SH-SY5Y cells assessed as increase in p53 acetylation level at 10 uM after 5 hrs by Western blot analysis in presence of etoposide-induced DNA damage).
T3 sequence (whole entry): T1 sequence (Q96EB6 whole entry)
Type: cell-based
How it was run: (§2)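 Cells seeded at 10^5 per well and treated 24 h later with compound plus etoposide together for 5 h. Lysates (M-PER) cleared 16000g 20 min, equal protein on 4–12% SDS-PAGE, blotted to nitrocellulose, probed with rabbit monoclonal anti-acetyl-p53 (K382), actin as loading control, HRP secondary and chemiluminescence.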

Row | Structure (SMILES) | Activity
24 | CC(=S)NCCCC[C@H](NC(=O)[C@@H]1CCCN(C(=O)OC(C)(C)C)C1)C(=O)N[C@@H](C)C(=O)O | Active

The compounds below were run against T3, NAD-dependent protein deacetylase sirtuin-1 (Homo sapiens) (assay: Inhibition of human SIRT1 in SH-SY5Y cells assessed as increase in p53 acetylation level at 100 uM after 5 hrs by Western blot analysis in presence of etoposide-induced DNA damage).
Type: cell-based
How it was run: as §2

Row | Structure (SMILES) | Activity
25 | CC(=S)NCCCC[C@H](NC(=O)[C@@H]1CCCN(C(=O)OC(C)(C)C)C1)C(=O)N[C@@H](C)C(=O)O | Active

The compounds below were run on SH-SY5Y (assay: Cytotoxicity against human SH-SY5Y cells at 10 uM by LDH assay).
Type: functional, cell-based
How it was run: (§3)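 After plating at 10^5 cells/well and 24 h attachment, cells exposed 5 h to compound together with etoposide; cytotoxicity read as lactate dehydrogenase released into culture medium by a commercial LDH kit.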

Row | Structure (SMILES) | Activity
26 | CC(=S)NCCCC[C@H](NC(=O)[C@@H]1CCCN(C(=O)OC(C)(C)C)C1)C(=O)N[C@@H](C)C(=O)O | inactive

These compounds were tested on SH-SY5Y (assay: Cytotoxicity against human SH-SY5Y cells at 100 uM by LDH assay).
Type: functional, cell-based
How it was run: as §3

Row | Structure (SMILES) | Activity
27 | CC(=S)NCCCC[C@H](NC(=O)[C@@H]1CCCN(C(=O)OC(C)(C)C)C1)C(=O)N[C@@H](C)C(=O)O | inactive
